Measurements reported in ChEMBL document CHEMBL1932920.
Active and inactive are the calls of the source.

Assays:
[1] = target: T1, Serine carboxypeptidase-like 48 (Arabidopsis thaliana) (UniProt Q56WF8); assay: Binding affinity to SCPL48 in Arabidopsis thaliana leaf extracts pre-incubated with 100 uM paraoxon for 30 mins at 5 uM after 1 hr using SDS-PAGE followed by nanoLC-ESI-MS/MS analysis
T1 sequence (whole entry): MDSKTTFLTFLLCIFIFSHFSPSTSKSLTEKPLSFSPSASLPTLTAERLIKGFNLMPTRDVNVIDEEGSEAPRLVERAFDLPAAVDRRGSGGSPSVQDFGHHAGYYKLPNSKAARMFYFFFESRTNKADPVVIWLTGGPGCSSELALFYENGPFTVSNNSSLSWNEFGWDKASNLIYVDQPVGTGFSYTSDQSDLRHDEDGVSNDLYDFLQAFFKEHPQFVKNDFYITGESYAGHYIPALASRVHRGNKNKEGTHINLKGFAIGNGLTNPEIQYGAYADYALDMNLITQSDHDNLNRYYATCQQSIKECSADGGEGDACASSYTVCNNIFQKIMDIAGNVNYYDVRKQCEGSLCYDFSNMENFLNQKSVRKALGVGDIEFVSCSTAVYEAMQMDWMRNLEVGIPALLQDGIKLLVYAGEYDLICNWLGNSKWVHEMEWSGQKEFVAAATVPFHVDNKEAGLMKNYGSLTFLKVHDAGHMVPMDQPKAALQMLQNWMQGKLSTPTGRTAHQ
Procedure, shortened: (§1)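 Extract from 2 g frozen leaves of 4-week-old A. thaliana Col-0, ground, taken up in water, cleared 5 min at 16,000×g. Labeled with 5 µM probe, biotinylated targets pulled down on avidin beads, run on 1D SDS–PAGE and fluorescence-scanned. Bands excised, digested in-gel, and analysed by nanoLC-ESI-MS/MS on LTQ Velos (C18, 5–40% acetonitrile over 90 min, 300 nL/min, positive mode, m/z 400–1600).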

[2] = target: T2, Probable carboxylesterase 12 (Arabidopsis thaliana) (UniProt Q9SMN0); assay: Binding affinity to Arabidopsis thaliana CXE12 overexpressed in agroin filtreated Nicotiana benthamiana leaf extracts pre-incubated with 100 uM paraoxon for 30 mins at 2 uM after 1 hr using SDS-PAGE followed by nanoLC-ESI-MS/MS analysis
T2 sequence (whole entry): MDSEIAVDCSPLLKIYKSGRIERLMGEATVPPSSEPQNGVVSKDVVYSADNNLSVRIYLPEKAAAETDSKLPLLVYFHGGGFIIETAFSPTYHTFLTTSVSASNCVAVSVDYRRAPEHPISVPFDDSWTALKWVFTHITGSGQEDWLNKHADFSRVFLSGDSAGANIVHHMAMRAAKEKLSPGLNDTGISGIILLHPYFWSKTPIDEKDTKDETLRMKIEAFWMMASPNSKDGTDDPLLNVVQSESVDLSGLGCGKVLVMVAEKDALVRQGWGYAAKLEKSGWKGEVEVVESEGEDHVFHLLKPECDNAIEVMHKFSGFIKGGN
Procedure, shortened: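 CXE12 cDNA in binary vector, Agrobacterium GV3101 pMP90, co-infiltrated with p19 silencing-suppressor strain into 4-week-old N. benthamiana leaves (p19 alone as control). Leaf extracts preincubated 30 min with 100 µM paraoxon or DMSO, then labeled 1 h with 2 µM probe. Reactions stopped in gel loading buffer, proteins resolved on gels, fluorescence scanning.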

[3] = target: T3, Probable carboxylesterase 7 (Arabidopsis thaliana) (UniProt Q9ZQ91); assay: Binding affinity to CXE7 in Arabidopsis thaliana leaf extracts pre-incubated with 100 uM paraoxon for 30 mins at 5 uM after 1 hr using SDS-PAGE followed by nanoLC-ESI-MS/MS analysis; procedure, shortened: as §1
T3 sequence (whole entry): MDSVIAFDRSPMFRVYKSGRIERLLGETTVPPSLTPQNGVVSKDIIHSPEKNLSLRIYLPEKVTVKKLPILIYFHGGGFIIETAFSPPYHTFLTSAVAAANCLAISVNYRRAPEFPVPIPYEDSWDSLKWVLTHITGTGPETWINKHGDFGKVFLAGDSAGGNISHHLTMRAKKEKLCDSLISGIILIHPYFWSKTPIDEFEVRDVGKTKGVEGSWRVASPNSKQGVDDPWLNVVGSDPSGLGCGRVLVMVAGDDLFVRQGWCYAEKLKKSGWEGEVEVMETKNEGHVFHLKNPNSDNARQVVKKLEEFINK

[4] = tested on: Arabidopsis thaliana; assay: Binding affinity to POPL in Arabidopsis thaliana leaf extracts pre-incubated with 100 uM paraoxon for 30 mins at 5 uM after 1 hr using SDS-PAGE followed by nanoLC-ESI-MS/MS analysis; procedure, shortened: as §1
[5] = target: T2, Probable carboxylesterase 12 (Arabidopsis thaliana); assay: Binding affinity to CXE12 in Arabidopsis thaliana leaf extracts pre-incubated with 100 uM paraoxon for 30 mins at 5 uM after 1 hr using SDS-PAGE followed by nanoLC-ESI-MS/MS analysis; procedure, shortened: as §1
[6] = tested on: Arabidopsis thaliana; assay: Binding affinity to POPL in Arabidopsis thaliana leaf extracts at 4 to 20 uM after 1 hr using SDS-PAGE followed by nanoLC-ESI-MS/MS analysis
[7] = target: T1, Serine carboxypeptidase-like 48 (Arabidopsis thaliana); assay: Binding affinity to SCPL48 in Arabidopsis thaliana leaf extracts at 4 to 20 uM after 1 hr using SDS-PAGE followed by nanoLC-ESI-MS/MS analysis
[8] = target: T2, Probable carboxylesterase 12 (Arabidopsis thaliana); assay: Binding affinity to CXE12 in Arabidopsis thaliana leaf extracts at 4 to 20 uM after 1 hr using SDS-PAGE followed by nanoLC-ESI-MS/MS analysis
[9] = target: T3, Probable carboxylesterase 7 (Arabidopsis thaliana); assay: Binding affinity to CXE7 in Arabidopsis thaliana leaf extracts at 4 to 20 uM after 1 hr using SDS-PAGE followed by nanoLC-ESI-MS/MS analysis

Measured: Activity

CCOP(=O)(CCOCCOCCOCCOC(=O)NCc1cn(CCCCCNC(=O)CCC(=O)N[C@@H](CCCCNC(=O)CCCCC[C@@H]2SC[C@@H]3NC(=O)N[C@@H]32)C(=O)NCCCCCNC(=O)c2ccc(-c3c4ccc(=[N+](C)C)cc-4oc4cc(N(C)C)ccc34)c(C(=O)[O-])c2)nn1)Oc1ccc([N+](=O)[O-])cc1 (some centres undefined)
active: [1] | [2] | [3] | [4] | [5]

C#CCNC(=O)OCCOCCOCCOCCP(=O)(OCC)Oc1ccc([N+](=O)[O-])cc1 (centres undefined)
active: [6] | [7] | [8] | [9]
